Experimental data: ChEMBL document CHEMBL4184106, “Discovering alkylamide derivatives of bexarotene as new therapeutic agents against triple-negative breast cancer” (Bioorg Med Chem Lett, 2018)
Calls of active or inactive are those of the source. No cut-off for these calls is given here.

Key:
BT-549 [1] = assay: Effect on epithelial-mesenchymal transition in human BT549 cells assessed as ratio of E-cadherin to beta-actin level at 5 uM by Western blot analysis (reference value: 1); type: functional
MDA-MB-231 [2] = assay: Effect on epithelial-mesenchymal transition in human MDA-MB-231 cells assessed as ratio of E-cadherin to beta-actin level at 5 uM by Western blot analysis (reference value: 1); type: functional
MCF7 [3] = assay: Down regulation of c-Myc expression in human MCF7 cells at 5 uM by Western blot analysis; type: functional
Procedure, shortened: (§1)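 MCF-7 cells were treated and lysates probed by Western blot for CSC-related markers, with β-actin as loading control. Band densitometry was normalized to DMSO-treated samples.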

BT-549 [4] = assay: Inhibition of mammosphere formation in human BT549 cells assessed as ratio of KLF4 to beta actin level at 5 uM by Western blot analysis (Rvb= 1); type: functional
MCF7 [5] = assay: Inhibition of mammosphere formation in human MCF7 cells assessed as ratio of C-Myc to beta actin level at 5 uM by Western blot analysis (Rvb= 1); type: functional
Procedure, shortened: (§2)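 Post-treatment cell lysates were probed by Western blot for CSC markers, with β-actin as the loading control. Band densitometry was normalized to DMSO-treated samples.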

MCF7 [6] = assay: Inhibition of mammosphere formation in human MCF7 cells assessed as ratio of Oct4A to beta actin level at 5 uM by Western blot analysis (Rvb= 1); type: functional; procedure, shortened: as §2
MCF7 [7] = assay: Inhibition of colony formation in human MCF7 cells at 5 uM supplemented with fresh medium containing compound every 3 to 4 days for 7 days by crystal violet staining based adherent cell colony-forming assay; type: functional
Procedure, shortened: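 MCF-7 cells were plated for adherent colony formation and treated for 7 days. Colonies were counted at the end of treatment and normalized to untreated samples.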

MCF-10A [8] = assay: Cytotoxicity against human MCF10A cells assessed as reduction in cell viability by MTT assay; type: cell-based
MCF7 [9] = assay: Induction of apoptosis in human MCF7 cells assessed as ratio of cleaved caspase-8 to beta-actin level at 5 uM by western blot analysis (reference value: 1); type: functional
MDA-MB-231 [10] = assay: Induction of apoptosis in human MDA-MB-231 cells assessed as ratio of cleaved caspase-9 to beta-actin level at 5 uM by western blot analysis (reference value: 1); type: functional
MDA-MB-231 [11] = assay: Inhibition of colony formation in human MDA-MB-231 cells at 2 uM supplemented with fresh medium containing compound every 3 days for 10 days by microscopic method based soft agar colony formation assay relative to control; type: functional
BT-549 [12] = assay: Induction of apoptosis in human BT549 cells assessed as ratio of cleaved caspase-8 to beta-actin level at 5 uM by western blot analysis (reference value: 1); type: functional
MCF7 [13] = assay: Down regulation of KLF4 expression in human MCF7 cells at 5 uM by Western blot analysis; type: functional; procedure, shortened: as §1
MDA-MB-231 [14] = assay: Cytotoxicity against human MDA-MB-231 cells assessed as reduction in cell viability by MTT assay; type: functional, cell-based
BT-549 [15] = assay: Effect on epithelial-mesenchymal transition in human BT549 cells assessed as ratio of slug to beta-actin level at 5 uM by Western blot analysis (reference value: 1); type: functional
MCF7 [16] = assay: Inhibition of mammosphere formation in human MCF7 cells at 2 uM after 7 days by microscopic method; type: functional, cell-based
Procedure, shortened: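 MCF-7 cells were grown under mammosphere-forming conditions with compound. Spheres 60 μm or larger were counted for quantitation.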

MCF7 [17] = assay: Inhibition of mammosphere formation in human MCF7 cells assessed as ratio of Sox2 to beta actin level at 5 uM by Western blot analysis (Rvb= 1); type: functional; procedure, shortened: as §2
BT-549 [18] = assay: Induction of apoptosis in human BT549 cells assessed as ratio of cleaved caspase-9 to beta-actin level at 5 uM by western blot analysis (reference value: 1); type: functional
MCF7 [19] = assay: Induction of apoptosis in human MCF7 cells assessed as ratio of cleaved caspase-9 to beta-actin level at 5 uM by western blot analysis (reference value: 1); type: functional
MDA-MB-231 [20] = assay: Induction of apoptosis in human MDA-MB-231 cells assessed as ratio of cleaved caspase-3 to beta-actin level at 5 uM by western blot analysis (reference value: 1); type: functional
BT-549 [21] = assay: Induction of apoptosis in human BT549 cells assessed as ratio of cleaved caspase-3 to beta-actin level at 5 uM by western blot analysis (reference value: 1); type: functional
MDA-MB-231 [22] = assay: Inhibition of mammosphere formation in human MDA-MB-231 cells assessed as ratio of C-Myc to beta actin level at 5 uM by Western blot analysis (Rvb= 1); type: functional; procedure, shortened: as §2
BT-549 [23] = assay: Inhibition of mammosphere formation in human BT549 cells assessed as ratio of C-Myc to beta actin level at 5 uM by Western blot analysis (Rvb= 1); type: functional
MDA-MB-231 [24] = assay: Inhibition of mammosphere formation in human MDA-MB-231 cells assessed as ratio of KLF4 to beta actin level at 5 uM by Western blot analysis (Rvb= 1); type: functional; procedure, shortened: as §2
MCF-10A [25] = assay: Induction of apoptosis in human MCF10A cells assessed as ratio of cleaved caspase-8 to beta-actin level at 5 uM by western blot analysis (reference value: 1); type: cell-based
MCF7 [26] = assay: Down regulation of Nanog expression in human MCF7 cells at 5 uM by Western blot analysis; type: functional; procedure, shortened: as §1
MCF7 [27] = assay: Cytotoxicity against human MCF7 cells assessed as reduction in cell viability at 5 uM by MTT assay; type: functional
BT-549 [28] = assay: Cytotoxicity against human BT549 cells assessed as reduction in cell viability at 5 uM by MTT assay; type: functional
MCF-10A [29] = assay: Induction of apoptosis in human MCF10A cells assessed as ratio of cleaved caspase-3 to beta-actin level at 5 uM by western blot analysis (reference value: 1); type: cell-based
MCF7 [30] = assay: Induction of apoptosis in human MCF7 cells assessed as ratio of cleaved caspase-3 to beta-actin level at 5 uM by western blot analysis (reference value: 1); type: functional
BT-549 [31] = assay: Cytotoxicity against human BT549 cells assessed as reduction in cell viability by MTT assay; type: functional, cell-based
MDA-MB-231 [32] = assay: Anti-migratory activity against human MDA-MB-231 cells assessed as reduction in wound closure at 2 uM up to 24 hrs by wound-healing assay; type: functional, cell-based
Procedure, shortened: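 MDA-MB-231 monolayer was scratched to make a wound gap. Cells were treated alongside a DMSO vehicle control, and migration into the gap was imaged at 24 h.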

MDA-MB-231 [33] = assay: Down regulation of KLF4 expression in human MDA-MB-231 cells at 5 uM by Western blot analysis; type: functional
MCF-10A [34] = assay: Induction of apoptosis in human MCF10A cells assessed as ratio of cleaved caspase-9 to beta-actin level at 5 uM by western blot analysis (reference value: 1); type: cell-based
MDA-MB-231 [35] = assay: Effect on epithelial-mesenchymal transition in human MDA-MB-231 cells assessed as ratio of slug to beta-actin level at 5 uM by Western blot analysis (reference value: 1); type: functional
MCF7 [36] = assay: Inhibition of mammosphere formation in human MCF7 cells assessed as ratio of Nanog to beta actin level at 5 uM by Western blot analysis (Rvb= 1); type: functional; procedure, shortened: as §2
MDA-MB-231 [37] = assay: Induction of apoptosis in human MDA-MB-231 cells assessed as ratio of cleaved caspase-8 to beta-actin level at 5 uM by western blot analysis (reference value: 1); type: functional
MDA-MB-231 [38] = assay: Effect on epithelial-mesenchymal transition in human MDA-MB-231 cells assessed as ratio of vimentin to beta-actin level at 5 uM by Western blot analysis (reference value: 1); type: functional
MDA-MB-231 [39] = assay: Cytotoxicity against human MDA-MB-231 cells assessed as reduction in cell viability at 5 uM by MTT assay; type: functional
BT-549 [40] = assay: Effect on epithelial-mesenchymal transition in human BT549 cells assessed as ratio of vimentin to beta-actin level at 5 uM by Western blot analysis (reference value: 1); type: functional
MCF7 [41] = assay: Inhibition of mammosphere formation in human MCF7 cells assessed as ratio of KLF4 to beta actin level at 5 uM by Western blot analysis (Rvb= 1); type: functional; procedure, shortened: as §2
MCF7 [42] = assay: Down regulation of Oct4A expression in human MCF7 cells at 5 uM by Western blot analysis; type: functional; procedure, shortened: as §1

For `C=C(c1ccc(C(=O)NCCN(CC)CC)cc1)c1cc2c(cc1C)C(C)(C)CCC2(C)C`, the Ratio (BT-549 [1]) was 2.4, the Ratio (MDA-MB-231 [2]) was 1.9 and the Activity (MCF7 [3]) was 10 - 30%. It also gave a Ratio (BT-549 [4]) of 0.5, a Ratio (MCF7 [5]) of 0.7 and a Ratio (MCF7 [6]) of 0.5. For the same molecule, the “inhibition (INH)” value (MCF7 [7]) was 80%, the Activity (MCF-10A [8]) was “Non-Toxic” and the Ratio (MCF7 [9]) was 1. The Ratio (MDA-MB-231 [10]) was 2.5, the “inhibition (INH)” value (MDA-MB-231 [11]) was 90% and the Ratio (BT-549 [12]) was 2.1. The Activity (MCF7 [13]) was 10 - 30%, the EC50 (MDA-MB-231 [14]) was < 10 µM and the Ratio (BT-549 [15]) was 0.4. The inhibition (MCF7 [16]) was “Active”, the Ratio (MCF7 [17]) was 0.9 and the Ratio (BT-549 [18]) was 2.3. It also gave a Ratio (MCF7 [19]) of 1, a Ratio (MDA-MB-231 [20]) of 1.3 and a Ratio (BT-549 [21]) of 2.6. For the same molecule, the Ratio (MDA-MB-231 [22]) was 0.9, the Ratio (BT-549 [23]) was 0.9 and the Ratio (MDA-MB-231 [24]) was 0.5. It also gave a Ratio (MCF-10A [25]) of 1, an Activity (MCF7 [26]) of 20% and an Activity (MCF7 [27]) of 40%. For the same molecule, the Activity (BT-549 [28]) was 60%, the Ratio (MCF-10A [29]) was 1.1 and the Ratio (MCF7 [30]) was 0.9. For the same molecule, the EC50 (BT-549 [31]) was < 10 µM, the Activity (MDA-MB-231 [32]) was “Active” and the Activity (MDA-MB-231 [33]) was 50%. For the same molecule, the Ratio (MCF-10A [34]) was 1, the Ratio (MDA-MB-231 [35]) was 0.9 and the Ratio (MCF7 [36]) was 0.8. The Ratio (MDA-MB-231 [37]) was 1.5, the Ratio (MDA-MB-231 [38]) was 0.4 and the Activity (MDA-MB-231 [39]) was 60%. For the same molecule, the Ratio (BT-549 [40]) was 0.4, the Ratio (MCF7 [41]) was 0.9 and the Activity (MCF7 [42]) was 50%.
